The target of data set [1] is T1, Hormone-sensitive lipase (Homo sapiens, UniProt Q05469).
T1 sequence (Q05469 whole entry): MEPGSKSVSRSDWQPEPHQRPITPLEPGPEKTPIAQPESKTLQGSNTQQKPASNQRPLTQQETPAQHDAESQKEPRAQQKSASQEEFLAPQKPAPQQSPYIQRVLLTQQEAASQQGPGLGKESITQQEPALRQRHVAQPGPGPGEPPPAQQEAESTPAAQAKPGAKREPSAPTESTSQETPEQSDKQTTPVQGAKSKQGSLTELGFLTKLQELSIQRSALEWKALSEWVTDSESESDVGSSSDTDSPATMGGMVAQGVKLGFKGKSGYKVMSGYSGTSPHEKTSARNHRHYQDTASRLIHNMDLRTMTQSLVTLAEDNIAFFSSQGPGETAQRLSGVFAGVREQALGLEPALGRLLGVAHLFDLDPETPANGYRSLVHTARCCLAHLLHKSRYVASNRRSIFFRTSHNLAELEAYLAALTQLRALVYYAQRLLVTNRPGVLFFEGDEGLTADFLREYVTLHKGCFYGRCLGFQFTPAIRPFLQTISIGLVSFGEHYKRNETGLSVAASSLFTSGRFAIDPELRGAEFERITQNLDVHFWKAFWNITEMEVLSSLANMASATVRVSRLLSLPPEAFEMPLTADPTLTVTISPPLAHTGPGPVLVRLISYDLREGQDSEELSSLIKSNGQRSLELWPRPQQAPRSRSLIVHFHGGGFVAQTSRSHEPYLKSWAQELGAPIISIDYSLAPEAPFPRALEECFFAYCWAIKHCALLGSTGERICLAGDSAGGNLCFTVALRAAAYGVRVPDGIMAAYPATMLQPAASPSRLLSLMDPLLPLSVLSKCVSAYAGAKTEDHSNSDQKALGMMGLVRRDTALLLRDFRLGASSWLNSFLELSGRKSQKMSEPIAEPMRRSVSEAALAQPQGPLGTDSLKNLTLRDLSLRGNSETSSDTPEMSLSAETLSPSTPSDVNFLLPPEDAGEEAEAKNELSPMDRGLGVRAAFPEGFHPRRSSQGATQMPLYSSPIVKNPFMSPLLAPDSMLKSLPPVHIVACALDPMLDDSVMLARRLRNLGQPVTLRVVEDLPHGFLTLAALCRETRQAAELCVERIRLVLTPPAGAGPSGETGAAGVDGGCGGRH
Put plainly: Inhibition of recombinant human HSL expressed in baculovirus infected sf9 insect cells using PNPB as substrate after 5 mins by spectrophotometric analysis.

Data set [2] is described as follows: Aqueous solubility of the compound in FaSSIF after 4 hrs by HPLC/UV analysis. The data set is classed as physicochemical. An outline of the steps: (§1)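 Solubility: DMSO sample solution freeze-dried. Residue stirred at 1700 rpm for 4 h in JP first fluid (pH 1.2), JP second fluid (pH 6.8) or FaSSIF. Filtered, filtrate diluted in DMSO, quantified by HPLC-UV against a per-sample calibration curve.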

The nature of data set [3]: Aqueous solubility of the compound in Japanese pharmacopoeia second fluid at pH 6.8 after 4 hrs by HPLC/UV analysis. The data set is classed as physicochemical. An outline of the steps:
as §1

Data set [4] in a line: Cmax in rat at 3 mg/kg, po by LC-MS/MS analysis. The data set is classed as ADME, organism-based. Further details: dose 3 mg/kg, route oral. The following applies: in vivo.
The test system of data set [5] is Rattus norvegicus. Kind of data set: Antilipolytic activity in Wistar rat assessed as reduction in plasma glycerol AUC (0 to 7 hrs) at 1 mg/kg, po by spectrophotometric analysis relative to control. In kind it is functional. Further details: scale not given: the % may be the effect or the level left. An outline of the steps:
(§2)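 Male Wistar rats, 8 weeks, fasted overnight. Dosed orally in 0.5% (w/v) methylcellulose, with vehicle controls (n = 4) and treated groups (n = 3). Tail-vein EDTA blood taken pre-dose and at 0.5, 1, 3, 5, 7 h. Plasma glycerol read with a free glycerol kit. Reduction in glycerol AUC0–7h versus vehicle expressed relative to a reference inhibitor group; mean ± SEM.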

Data set [6] can be described thus: Effective permeability of the compound in prisma HT buffer at 10 mM at pH 5 after 4 hrs by PAMPA. The data set is classed as physicochemical. The following applies: read-out: Peff. In a few lines:
(§3)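 PAMPA: filter coated with GIT-0 lipid. 10 mM DMSO stock diluted into Prisma HT buffer to give 5 µM donor solution (0.05% DMSO) at pH 5.0 or 7.4. Acceptor sink buffer used. Incubated 4 h at 25°C. Both compartments quantified by LC-MS/MS to derive the permeability coefficient.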

Data set [7] in a line: AUC (0 to 7 hrs) in rat at 3 mg/kg, po by LC-MS/MS analysis. The data set is classed as ADME, organism-based. Further details: time < 7 hr, dose 3 mg/kg, route oral. The following applies: in vivo.
The target of data set [8] is Acetylcholinesterase (Homo sapiens) (UniProt P22303). Kind of data set: Inhibition of AChE (unknown origin) at 10 uM using acetylthiocholine iodide as substrate preincubated for 10 mins followed by substrate addition measured after 15 mins by spectrophotometric analysis relative to control. In a few lines: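 Enzyme (100 U/mL) preincubated with inhibitor 10 min at room temperature, then mixed with 0.1 M potassium phosphate-HCl pH 8.0, acetylthiocholin iodide (final 500 μM) and DTNB; incubated 15 min at 37°C with shaking. Absorbance at 405 nm read at 0 and 15 min. Tested at 1, 10 and 100 μM.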

Data set [9] is described as follows: Aqueous solubility of the compound in Japanese pharmacopoeia first fluid at pH 1.2 after 4 hrs by HPLC/UV analysis. The data set is classed as physicochemical. In a few lines: as §1
Data set [10] concerns the target Cholinesterase (Homo sapiens) (UniProt P06276). Kind of data set: Inhibition of BuChE (unknown origin) at 10 uM using S-butyrylthiocholin iodide as substrate preincubated for 10 mins followed by substrate addition measured after 15 mins by spectrophotometric analysis relative to control. An outline of the steps:
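Enzyme (100 U/mL) preincubated with inhibitor 10 min at room temperature, then mixed with 0.1 M potassium phosphate-HCl pH 8.0, S-butyrylthiocholin iodide (final 1000 μM) and DTNB; incubated 15 min at 37°C with shaking. Absorbance at 405 nm read at 0 and 15 min. Tested at 1, 10 and 100 μM.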

The nature of data set [11]: Effective permeability of the compound in prisma HT buffer at 10 mM at pH 7.4 after 4 hrs by PAMPA. In kind it is physicochemical. The conditions noted are these: read-out: Peff. In a few lines: as §3
The nature of data set [12]: 1-octanol/phosphate buffered saline distribution coefficient, log D of the compound at 200 uM at pH 7.4 after 30 mins by shake flask based HPLC/LC-MS analysis. The data set is classed as physicochemical. In a few lines:
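Shake-flask LogD: PBS and 1-octanol pre-saturated by shaking and standing overnight. Compound at 200 μM in either phase, equal volume of the other added, shaken 30 min at room temperature, centrifuged 2100 g 5 min. Both phases quantified by HPLC and LC-MS. LogD7.4 = log(octanol peak area/PBS peak area).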

For data set [13], the target named is T2, Hormone-sensitive lipase (Rattus norvegicus, UniProt P15304).
T2 sequence (P15304 whole entry): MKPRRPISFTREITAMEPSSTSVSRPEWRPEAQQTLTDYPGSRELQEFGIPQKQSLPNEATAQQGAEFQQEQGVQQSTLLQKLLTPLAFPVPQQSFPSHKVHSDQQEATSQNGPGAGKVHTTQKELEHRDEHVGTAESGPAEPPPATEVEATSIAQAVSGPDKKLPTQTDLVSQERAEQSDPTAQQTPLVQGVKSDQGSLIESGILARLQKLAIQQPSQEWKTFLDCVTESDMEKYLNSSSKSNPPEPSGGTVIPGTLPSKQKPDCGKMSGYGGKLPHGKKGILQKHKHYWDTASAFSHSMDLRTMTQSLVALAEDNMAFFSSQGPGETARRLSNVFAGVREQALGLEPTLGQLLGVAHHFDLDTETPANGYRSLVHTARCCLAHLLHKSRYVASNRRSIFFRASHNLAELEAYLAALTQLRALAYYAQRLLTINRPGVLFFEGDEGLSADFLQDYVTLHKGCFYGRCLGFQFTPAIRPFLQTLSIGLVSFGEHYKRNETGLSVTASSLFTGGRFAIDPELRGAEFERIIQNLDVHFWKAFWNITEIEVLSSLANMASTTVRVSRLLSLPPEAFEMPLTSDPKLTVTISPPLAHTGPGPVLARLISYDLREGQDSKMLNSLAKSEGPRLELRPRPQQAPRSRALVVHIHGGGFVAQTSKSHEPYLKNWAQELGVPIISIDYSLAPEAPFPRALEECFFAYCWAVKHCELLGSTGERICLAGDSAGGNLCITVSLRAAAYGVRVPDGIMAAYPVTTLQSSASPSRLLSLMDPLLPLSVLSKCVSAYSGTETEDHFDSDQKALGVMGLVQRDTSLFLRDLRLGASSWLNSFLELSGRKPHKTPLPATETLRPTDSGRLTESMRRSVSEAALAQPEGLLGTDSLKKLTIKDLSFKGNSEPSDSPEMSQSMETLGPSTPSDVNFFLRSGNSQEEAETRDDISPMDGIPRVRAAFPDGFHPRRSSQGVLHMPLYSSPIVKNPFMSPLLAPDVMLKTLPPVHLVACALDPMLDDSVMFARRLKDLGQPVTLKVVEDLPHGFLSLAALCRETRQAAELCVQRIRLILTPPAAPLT
Kind of data set: Inhibition of HSL in rat adipocytes assessed as reduction in lipolysis by measuring glycerol concentration incubated for 30 mins by spectrophotometric analysis. In kind it is cell-based. In a few lines:
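Rat subcutaneous white adipocytes, differentiated 7 days, washed in lipolysis buffer (pH 7.0, with glucose, HEPES, adenosine, 1% BSA). Compound dilutions in DMSO added, 30 min at 37°C, 5% CO2. Supernatant glycerol measured with a free glycerol kit at 540 nm. Triplicate; IC50 from nonlinear curve fitting.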

Data set [14] concerns Rattus norvegicus. Kind of data set: Antilipolytic activity in Wistar rat assessed as reduction in plasma glycerol AUC (0 to 7 hrs) at 10 mg/kg, po by spectrophotometric analysis. The data set is classed as functional, organism-based. An outline of the steps: as §2

In brackets after ≈: the same amount, converted by molar mass. Activity calls are given as the source filed them. No cut-off for these calls is given here.

The source of these data is ChEMBL document CHEMBL4043125, “Design, synthesis, and pharmacological evaluation of a novel series of hormone sensitive lipase inhibitor” (Bioorg Med Chem, 2017).

Cholinesterase (Homo sapiens), sequence (P06276 whole entry): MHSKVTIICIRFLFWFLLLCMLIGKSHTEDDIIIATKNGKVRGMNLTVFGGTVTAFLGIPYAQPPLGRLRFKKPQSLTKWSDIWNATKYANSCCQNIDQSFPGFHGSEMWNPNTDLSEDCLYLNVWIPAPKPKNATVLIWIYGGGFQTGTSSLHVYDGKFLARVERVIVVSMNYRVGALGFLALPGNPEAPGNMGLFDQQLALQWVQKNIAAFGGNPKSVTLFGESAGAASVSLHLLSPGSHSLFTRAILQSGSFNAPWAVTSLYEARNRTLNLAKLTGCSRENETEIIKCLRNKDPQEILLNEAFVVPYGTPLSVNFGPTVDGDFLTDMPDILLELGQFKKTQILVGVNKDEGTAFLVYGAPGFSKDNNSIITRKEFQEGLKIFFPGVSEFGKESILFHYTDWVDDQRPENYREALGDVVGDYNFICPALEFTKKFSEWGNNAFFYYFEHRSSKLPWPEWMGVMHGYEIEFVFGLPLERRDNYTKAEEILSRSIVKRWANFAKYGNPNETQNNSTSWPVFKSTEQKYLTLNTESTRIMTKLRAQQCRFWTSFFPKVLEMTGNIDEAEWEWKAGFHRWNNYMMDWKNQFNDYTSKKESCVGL
Acetylcholinesterase (Homo sapiens), sequence (P22303 whole entry): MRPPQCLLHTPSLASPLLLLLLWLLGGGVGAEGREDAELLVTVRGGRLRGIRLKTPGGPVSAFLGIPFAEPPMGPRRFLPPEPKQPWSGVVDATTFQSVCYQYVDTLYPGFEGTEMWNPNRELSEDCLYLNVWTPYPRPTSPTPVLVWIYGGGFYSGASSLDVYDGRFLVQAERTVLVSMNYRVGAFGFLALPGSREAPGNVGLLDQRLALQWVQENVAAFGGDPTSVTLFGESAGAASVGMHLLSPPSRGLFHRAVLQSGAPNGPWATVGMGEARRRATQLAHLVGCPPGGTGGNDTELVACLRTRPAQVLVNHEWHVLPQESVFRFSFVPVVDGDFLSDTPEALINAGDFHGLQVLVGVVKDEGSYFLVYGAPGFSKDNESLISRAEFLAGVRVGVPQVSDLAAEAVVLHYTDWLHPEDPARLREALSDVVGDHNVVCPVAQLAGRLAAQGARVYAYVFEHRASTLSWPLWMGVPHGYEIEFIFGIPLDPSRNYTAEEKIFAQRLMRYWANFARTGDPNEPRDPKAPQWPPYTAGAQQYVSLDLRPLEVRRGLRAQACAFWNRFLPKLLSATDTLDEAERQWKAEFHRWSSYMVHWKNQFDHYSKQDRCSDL

As for `CN(C)C(=O)c1ccc(OC2CCN(C(=O)Cc3ccccc3B(O)O)CC2)nc1`, the IC50 (usually the concentration needed to halve the response being measured) on Hormone-sensitive lipase [1] is over 5 µM.
For `O=C(Cc1ccc(F)cc1B(O)O)N1CCC(Oc2ccc(C(F)(F)F)cn2)CC1`, the solubility (as a rule, the dissolved amount per volume that the medium holds) at 4 h in data set [2] was 99 µg/mL (≈ 232 µM); in data set [3], 84 µg/mL (≈ 197 µM); in data set [9], 190 µg/mL (≈ 446 µM). Besides, the peak level in [4] (Cmax) was 650 ng/mL. Further, in the data set on Rattus norvegicus [5], the Activity stood at 22%. The Papp at 4 h, 10000 µM in [6] and in [11] was over 50 ×10⁻⁶ cm/s throughout. Also, the exposure AUC(0-t) – broadly, exposure summed from dosing to a finite time, without extrapolation to infinity – at 7 h in data set [7] came out at 3180 ng·h/mL. For the same compound, the inhibition (usually the drop in the measured response relative to a control, in per cent) in [8] worked out at 7%; in data set [10], 2%. Besides, in data set [12], the logD (commonly lipophilicity at a set pH, counting ionised and neutral species) at 0.5 h, 200 µM turned out to be 3.7.
Turning to `O=C(Nc1ccccc1B(O)O)c1ccc(Oc2ccc(C(F)(F)F)cn2)cn1`, the half-maximal inhibitory concentration (IC50) on Hormone-sensitive lipase [13] amounted to 1.1 µM.
For the compound `O=C(Nc1ccc(Cl)cc1B(O)O)c1ccc(Oc2ccc(C(F)(F)F)cc2)nc1`, the solubility at 4 h in data set [2] stood at 12 µg/mL (≈ 27.5 µM); in data set [3], 1.5 µg/mL (≈ 3.44 µM); in data set [9], 1.8 µg/mL (≈ 4.12 µM). Also, at Hormone-sensitive lipase [13], the IC50 came to 0.11 µM. The compound further showed a log distribution coefficient (logD) at 0.5 h, 200 µM in data set [12] of 4.3.
For the compound `O=C(Cc1ccccc1B(O)O)N1CCC(Oc2ccc(C(F)(F)F)nc2)CC1`, at Hormone-sensitive lipase [13], the IC50 was determined as 0.18 µM. The values for the inhibition in data set [8] and in data set [10] were 6% and 62%, respectively.
Turning to `O=C(Cc1ccccc1B(O)O)N1CCC(COc2ccc(C(F)(F)F)cn2)CC1`, the IC50 on Hormone-sensitive lipase [13] stood at 0.26 µM.
For `O=C(Cc1ccccc1B(O)O)N1CCC(Oc2ccc(C(F)(F)F)cn2)CC1`, the 50% inhibitory concentration (IC50) at Hormone-sensitive lipase [13] stood at 0.08 µM. Further, the inhibition in [8] came out at 7%; in data set [10] it was 46%.
For `O=C(Cc1ccccc1B(O)O)N1CCC(Oc2ccc(C(F)(F)F)cc2)CC1`, at Hormone-sensitive lipase [13], the IC50 was determined as 0.13 µM. Moreover, the inhibition in data set [8] was determined as 9%; in [10] it was 72%.
As for `O=C(Oc1ccc(Oc2ccc(C(F)(F)F)cn2)cc1)N1CCC(O)CC1`, the outcome in the data set on Rattus norvegicus [14] was Active.
Take `O=C(CCc1ccccc1B(O)O)N1CCC(Oc2ccc(C(F)(F)F)cn2)CC1`: on Hormone-sensitive lipase [13], the IC50 is 1.4 µM.
For `OB(O)c1ccccc1CN1CCC(Oc2ccc(C(F)(F)F)cn2)CC1`, at Hormone-sensitive lipase [13], the IC50 was determined as 1.4 µM.
As for `O=C(C(O)c1ccccc1B(O)O)N1CCC(Oc2ccc(C(F)(F)F)cn2)CC1` (configuration not stated), the concentration for half-maximal inhibition (IC50) at Hormone-sensitive lipase [13] stood at 0.28 µM. In addition, the inhibition in [8] is -4%; in data set [10] it was 4%.
As for `O=C(Nc1ccccc1B(O)O)c1ccc(Oc2ccc(C(F)(F)F)cn2)cc1`, the concentration for half-maximal inhibition (IC50) at Hormone-sensitive lipase [13] came out at 0.47 µM. In data set [12], this compound registered a pH-dependent lipophilicity (logD) at 0.5 h, 200 µM of 3.2.
Turning to `O=C(Cc1ccc(Cl)cc1B(O)O)N1CCC(Oc2ccc(C(F)(F)F)cn2)CC1`, the concentration for half-maximal inhibition (IC50) at Hormone-sensitive lipase [13] was 0.024 µM. The inhibition in data set [8] was 8%; in [10] it was 5%.
With `COc1ccc(CC(=O)N2CCC(Oc3ccc(C(F)(F)F)cn3)CC2)c(B(O)O)c1`, the half-maximal inhibitory concentration (IC50) on Hormone-sensitive lipase [13] was 0.045 µM. For the same compound, the inhibition in data set [8] is 9%; in data set [10] it was -4%.
